Screening results from PubChem.
Exocytosis inh: lytic granule exocytosis inhibition; 0.66% of 360,000 active; inhibition, % at 10 µM; TALL-104 LAMP-1 surface exposure, flow cytometry; cells stimulated with thapsigargin and PMA;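 active = inhibition above about 55%, limit read from the data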
NTR1 ag: NTR1 (human) agonism; activation, % at 20 µM; P30989; 0.17% of 330,000 active; NTR1-U2OS beta-arrestin-GFP spot imaging, agonist mode;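 active = activation at or above 40% of the spot to cytoplasm intensity ratio, with at least 20 cells analyzed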;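 also: 0% = DMSO without peptide and 100% = 100 nM NTR1 peptide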
Bfl-1 A1 inh: inhibitors of the anti-apoptotic protein A1, read as caspase activation | MEF A1-2A-BIM cells, Caspase-Glo 3/7 luminescence, 3 h; percent of clofoctol response, vehicle zero | caspase activation, % (no concentration beside the values) | 0.066% of 330,000 active | AID 2462;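 active = over half of replicate activation scores above 10%, or exactly half above 10 with the replicate mean above 10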
HGIII-sPLA2 inh: Blocks human group III sPLA2 activity; inhibition, % at 12.2 µM; QFRET BODIPY PC-A2 liposome hydrolysis, fluorescence; Q9NZ20; 0.56% of 370,000 active; AID 743126;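 active = inhibition above mean plus 3 SD of compounds lying within the high and low control bounds, cut at about 19% in these data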;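 also: 0% = median of test compound wells and 100% = no enzyme DMSO wells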
Target sequence (Q9NZ20 whole entry, looked up): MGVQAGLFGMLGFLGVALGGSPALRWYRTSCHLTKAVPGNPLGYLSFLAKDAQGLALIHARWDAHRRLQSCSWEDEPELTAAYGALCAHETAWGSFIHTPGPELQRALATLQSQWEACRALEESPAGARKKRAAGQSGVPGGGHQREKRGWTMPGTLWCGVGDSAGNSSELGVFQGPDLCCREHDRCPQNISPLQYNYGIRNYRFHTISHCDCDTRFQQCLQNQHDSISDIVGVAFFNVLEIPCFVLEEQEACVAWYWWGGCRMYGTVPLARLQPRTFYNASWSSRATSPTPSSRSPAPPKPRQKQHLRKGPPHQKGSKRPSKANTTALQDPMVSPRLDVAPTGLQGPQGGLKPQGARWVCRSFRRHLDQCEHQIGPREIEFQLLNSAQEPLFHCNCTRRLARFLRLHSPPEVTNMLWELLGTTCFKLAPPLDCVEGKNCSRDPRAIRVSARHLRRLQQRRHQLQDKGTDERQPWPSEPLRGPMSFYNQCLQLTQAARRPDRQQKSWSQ
MC4R ag barr: activates human MC4R beta-arrestin recruitment. P32245. U2OS MC4R beta-arrestin complementation, luminescence; percent of melanotan II response, DMSO zero. activation, % at 8.9 µM. 0.98% of 360,000 active. AID 540308;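 active = activation above a per-plate cutoff, the mean activation of sample wells on that plate plus 3 SD, cut at about 8% in these data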
MC4R antag cAMP: blocks human MC4R cAMP signaling. 0.48% of 360,000 active. P32245. inhibition, % at 6.5 µM. MC4R-expressing cells, MTII-stimulated cAMP, LANCE TR-FRET;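 active = inhibition above its plate's cutoff, the mean of tested wells on that plate plus 3 SD, cut at about 29% in these data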;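 also: 0% = Melanotan II alone and 100% = Melanotan II plus saturating MCL0020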
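material = U2OS cells stably expressing human melanocortin 4 receptor (MC4R) | also added = Melanotan II challenge | dosing = single nominal compound dose of 6.5 µM | detection = TR-FRET with Eu-cAMP and labeled anti-cAMP, 671 nm | replication = singlicate | timing = compound 30 min, challenge 1 h, detection 1 h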
* marks the source's active call; other numbers are inactive results; · = not tested or not shown. Compounds with a hit are over-represented: about 2.5% of the library has one in this group of screens.

SMILES	Exocytosis inh	NTR1 ag	Bfl-1 A1 inh	HGIII-sPLA2 inh	MC4R ag barr	MC4R antag cAMP
Cc1ccc(/C=N/NC(=O)c2ccccc2OCc2ccc(F)cc2)o1	-6.2	0.7	0.4	-5.8	1.3	8.7
CCOC(=O)Cn1c(=N)n(CCOc2ccc3ccccc3c2)c2ccccc21	21.1	9.5	0.3	0.8	9.6*	-5.2
CN(C)c1cccc2c(S(=O)(=O)NCC3CCN(C(=O)C(=O)c4cc5ccccc5o4)CC3)cccc12	·	·	·	-25.9	·	·
N#CC(C#N)=C1C=CC=CN1/C(=C\c1ccccc1Cl)C(=O)c1ccccc1	67.7*	·	14.4*	14.7	-3.8	-11.0
Cc1ccc(C(=O)NC2CCCCN(Cc3ccccc3C)C2=O)cc1 (stereo not given)	·	·	·	-2.6	·	·
COc1ccc(Sc2cccc(Cl)c2)c(C(=O)O)c1	·	·	·	-2.7	·	·
COc1cccc(C2c3c(oc4ccccc4c3=O)C(=O)N2c2ccccn2)c1 (stereo not given)	-5.1	-1.3	0.6	19.7*	-0.1	4.0
COc1ccc(C=O)cc1COc1ccc(Cl)cc1[N+](=O)[O-]	-2.9	2.6	0.6	0.9	9.9*	-7.4
Cc1[nH]c2ccc(-c3nnc(SCC(=O)NCc4ccco4)n3Cc3ccccc3)cc2c1C	87.0*	4.4	-0.7	-48.1	0.1	3.5
C[C@H]1[C@@H](OC(=O)Nc2ccc(Cl)cc2)CC[C@@]23CCCN2C(=O)CCC[C@@H]13	·	·	·	-9.3	·	·
COc1ccccc1NC(=O)c1cc2cc(Br)ccc2oc1=N	23.9	5.7	2.0	7.8	8.3*	-6.3
CC1(Oc2cccc(F)c2)CCN(Cc2ccc(-c3ccccn3)cc2)C1 (stereo not given)	2.4	·	·	0.7	8.6*	10.3
N#C/C(=C\c1ccc(N2CCOCC2)o1)c1ccccc1	62.6*	-0.4	3.2	-5.8	2.1	4.9
CCCCCCc1cc2cc(S(=O)(=O)c3ccc(F)c(Cl)c3)c(=O)oc2cc1O	1.6	6.5	-0.4	0.3	8.8*	4.0
COc1cc(OC)c(C(=O)C=Cc2ccc(OC)c(OC)c2)c(OC)c1	72.7*	·	·	-0.1	-1.2	-5.4
N/C(=N\C(=O)OCc1ccccc1)N(CC#CC1=CCCCC1)CC1CC1	·	·	·	-11.5	·	·
Cc1ccccc1/C=N/Nc1ccnc2cc(Cl)ccc12	76.2*	·	-1.1	-17.5	8.5*	-2.2
O=C(NCc1ccccc1)OC1CCC12CCC(c1ccccc1)CC2 (stereo not given)	·	·	·	-6.2	·	·
C[C@H](O)[C@@H]1C(=O)N2CCc3c([nH]c4c(-c5ccc6c(c5)OCO6)cccc34)[C@@H]2C[C@@H]1N(C)C(=O)Nc1ccccc1	·	·	·	-4.3	·	·
O=C(CSc1ccccc1Cl)N1CCOCC1	-5.7	3.2	0.1	5.6	-0.7	-0.5
Cc1cc2oc(C(=O)N(Cc3ccccc3)c3ccccn3)cc(=O)c2cc1Cl	56.7*	2.8	0.3	6.1	1.0	10.8
O=C(COc1ccccc1)Nc1ccc(CSc2ccccc2)cc1	-1.1	-4.9	-0.3	6.6	10.4*	11.3
CCCCCc1ccc(OCCOCCn2c[n+](C)c3ccccc32)c(CCCCC)c1	39.6	·	·	·	17.4*	-7.7
NC(c1csc(NC(=O)Nc2cccc(Cl)c2)n1)c1ccccc1Cl (stereo not given)	3.4	·	·	14.4	4.2	4.8
Cc1cccc(NC(=S)N2CCN(S(C)(=O)=O)CC2)c1	-0.1	5.0	-0.3	6.4	-2.4	2.9
SMILES	Exocytosis inh	NTR1 ag	Bfl-1 A1 inh	HGIII-sPLA2 inh	MC4R ag barr	MC4R antag cAMP
Cc1c(C=O)c2cc(OCc3ccccc3)ccc2n1C	69.2*	3.3	-2.6	3.1	-0.3	-3.1
CN1/C(=C\C(=S)NC(=O)c2ccccc2Cl)C(C)(C)c2ccccc21	-2.5	-1.3	0.0	17.6	0.1	1.9
COc1cc(/C=C/c2nc(-c3ccccc3O)n[nH]2)cc(OC)c1OC	98.1*	8.4	-0.1	-64.7	-0.7	0.8
CC1CCN(S(=O)(=O)c2ccc(NC(=O)Cn3nnc(-c4ccccc4)n3)cc2)CC1	1.5	16.9	-0.2	-18.5	37.3*	-4.4
CC(C)C[C@@H](CN1C(=O)C(=O)NC[C@@H]1CC(C)C)NC(=O)Cc1ccccc1	1.0	-0.1	1.0	2.1	-0.7	10.8
COc1cc(/C=C/c2nc(N)nc(-c3ccccc3O)n2)cc(OC)c1OC	25.3	7.7	-1.6	-7.0	4.0	13.0
COC1=C(C)C(=O)C2=C(C1=O)C1C3CC4=C(C(=O)C(OC)=C(C)C4=O)C(CNC(=O)C(C)=O)N3C(C#N)C(C2)N1C (stereo not given)	74.5*	·	·	-7.5	-2.2	-6.6
CC(/C=C/c1ccco1)=N\NC(=O)CNc1ccc2ccccc2c1	100.0*	4.2	0.4	-2.2	-0.9	4.7
Cc1cccc(Cc2nnc(CCC(=O)N3CCCCC3c3nccs3)o2)c1 (stereo not given)	1.0	0.4	-0.3	7.3	-2.1	0.3
O=C(N/N=C/c1ccncc1)c1ccccc1OCc1ccc(Br)cc1	83.4*	5.0	-0.5	-7.1	-1.1	-0.5
CCN(C(=O)Cn1nnc(-c2ccncc2)n1)c1ccccc1	·	·	·	14.2	·	·
CC(C)(C)c1ccc(OCc2cnc(Cl)s2)cc1	-0.4	6.4	-0.1	3.7	9.3*	26.7
Cc1cccc(NCCC(=O)c2ccc([N+](=O)[O-])cc2)c1C	106.6*	-0.5	0.8	-3.0	3.5	-8.7
O=[N+]([O-])c1cccc(OCCCN2CCC(Cc3ccccc3)CC2)c1	86.0*	·	-2.5	-8.8	2.1	10.3
Fc1ccccc1-c1n[nH]c(=S)n1N=Cc1ccc(-c2ccccc2)cc1	·	·	·	-6.3	·	·
Cc1ccc(NC(=O)c2ccccc2OCC(=O)c2ccccc2)cc1	3.8	6.7	0.0	-6.0	8.6*	18.4
O=C(O)c1ccc(N=Cc2c(O)ccc3oc4c(c23)CCCC4)cc1	8.3	3.6	-0.4	-1.4	1.9	3.2
O=C(NCCc1c[nH]c2ccccc12)OCc1cn(Cc2cc(F)ccc2F)nn1	·	·	·	-78.9	·	·
Cc1cc(NC(=O)c2cc(-c3cccc(Cl)c3)on2)no1	0.4	1.0	0.3	0.7	2.9	3.0
COCCNc1nc(NCc2ccccc2OC)c2sccc2n1	7.8	·	·	-6.9	-1.4	-11.4
CCC(=O)NC(=S)Nc1cccc(Cl)c1N1CCCCC1	2.7	49.7*	0.7	2.3	-0.2	3.7
CCOC(=O)[C@@]12CN(C(=O)OC(C)(C)C)CC=C1N(Cc1ccc(OC)cc1)C(=O)[C@H]2CC(=O)N1CCN(C(=O)C2CC2)CC1	·	·	·	6.0	·	·
CCOc1ccc(Nc2cc(C)nc3nc(C)nn23)cc1	-6.1	-1.9	5.2*	3.7	-0.3	2.3
